In ChEMBL document CHEMBL3627626, “6-Substituted Pyrrolo[2,3-d]pyrimidine Thienoyl Regioisomers as Targeted Antifolates for Folate Receptor α and the Proton-Coupled Folate Transporter in Human Tumors” (J Med Chem, 2015):
The source made the active and inactive calls. No cut-off for these calls is given here.

Experiments:
SK-OV-3 [1] = assay: Antitumor activity against human SKOV3 cells expressing RFC/PCFT/FRalpha xenografted in folate-deficient diet fed NCR SCID mouse assessed as delay in tumor growth at 28 mg/kg, iv administered every 4 days on day 3, 7, 11 measured twice per week; format: functional, organism-based
Method in brief: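 Female NCR SCID mice, 10 weeks old, given bilateral subcutaneous SKOV3 tumor fragments and randomized at 5 mice/group. Fed ad libitum a folate-deficient diet or a standard folate-replete diet. Dosed intravenously at 0.2 mL/injection on a Q4dx3 schedule (days 3, 7, 11). […] Tumors measured twice weekly; mice weighed daily.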

Mus musculus [2] = assay: Toxicity in folate-deficient diet fed NCR SCID mouse xenografted with human SKOV3 cells expressing RFC/PCFT/FRalpha assessed as body weight loss at 28 mg/kg, iv administered every 4 days on day 3, 7, 11 relative to control; format: organism-based, SK-OV-3; settings: in vivo, 96 h
Method in brief: (§1)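 Ten-week-old female NCR SCID mice, fed a folate-deficient or standard folate-replete diet, were implanted subcutaneously and bilaterally with SKOV3 tumour fragments. Randomised at 5 mice/group. Dosed intravenously, 0.2 mL per injection, in 5% ethanol/1% Tween-80/0.5% NaHCO3 in water at pH 6.5, on days 3, 7 and 11. Tumours measured twice weekly and mice weighed daily. T/C taken on day 21; growth delay and log cell kill also reported.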

SK-OV-3 [3] = assay: Antitumor activity against human SKOV3 cells expressing RFC/PCFT/FRalpha xenografted in folate-replete diet fed NCR SCID mouse assessed as tumor growth inhibition at 28 mg/kg, iv administered every 4 days on day 3, 7, 11 measured on day 21 relative to control; format: functional; method in brief: as §1
Mus musculus [4] = assay: Toxicity in folate-replete diet fed NCR SCID mouse xenografted with human SKOV3 cells expressing RFC/PCFT/FRalpha assessed as body weight loss at 28 mg/kg, iv administered every 4 days on day 3, 7, 11; format: organism-based, SK-OV-3; settings: in vivo, 96 h
KB [5] = assay: Antiproliferative activity against human KB cells expressing FRalpha/PCFT/RFC assessed as cell growth inhibition after 96 hrs by CellTiter-Blue assay in presence of 200 nM folic acid; format: functional, cell-based
IGROV-1 = assay: Antiproliferative activity against human IGROV1 cells after 96 hrs by CellTiter-Blue assay; format: functional, cell-based; settings: IGROV-1, 96 h
Method in brief: (§2)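 IGROV1 and SKOV3 cells plated at ~2500–5000 cells/well in folate-free RPMI 1640 with 10% dialyzed FBS, antibiotics and 2 nM LCV, over a range of drug concentrations, ±200 nM folic acid in parallel. Incubated up to 96 h. Viability read by Cell Titer Blue fluorescence (ex 560/em 590 nm).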

SK-OV-3 [6] = assay: Antiproliferative activity against human SKOV3 cells after 96 hrs by CellTiter-Blue assay; format: functional, cell-based; settings: SK-OV-3, 96 h; method in brief: as §2
SK-OV-3 [7] = assay: Antiproliferative activity against human SKOV3 cells after 96 hrs by CellTiter-Blue assay in presence of 200 nM folic acid; format: functional, cell-based; settings: SK-OV-3, 96 h; method in brief: as §2
[8] = biological target: Folate receptor alpha (Homo sapiens) (UniProt P15328); assay: Displacement of [3H]-folic acid from human FRalpha expressed in Chinese hamster RT16 cells after 15 mins relative to folic acid; format: cell-based
Sequence of Folate receptor alpha (Homo sapiens) (P15328 25-234 limits assumed): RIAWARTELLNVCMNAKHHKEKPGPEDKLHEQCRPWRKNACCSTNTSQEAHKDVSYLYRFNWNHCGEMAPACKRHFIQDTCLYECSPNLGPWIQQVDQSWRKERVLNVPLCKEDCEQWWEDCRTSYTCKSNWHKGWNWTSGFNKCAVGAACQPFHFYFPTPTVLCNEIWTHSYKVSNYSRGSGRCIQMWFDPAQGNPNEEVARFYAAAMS
Method in brief: (§3)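 Competitive binding to surface folate receptor on RT16 (FRα) or D4 (FRβ) CHO cells. Cells were acid-washed (pH 3.5) to strip bound folate, then incubated in HEPES-buffered saline pH 7.4 with 50 nM [3H]folic acid plus unlabeled ligand (0–1000 nM) for 15 min at 0 °C. Bound label was normalised to protein. Affinity is the inverse molar ratio for 50% displacement, with folic acid set to 1. Mean of 4–10 experiments ±SE.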

[9] = biological target: Folate receptor beta (Homo sapiens) (UniProt P14207); assay: Displacement of [3H]-folic acid from human FRbeta expressed in Chinese hamster D4 cells after 15 mins relative to folic acid; format: cell-based; method in brief: as §3
Sequence of Folate receptor beta (Homo sapiens) (P14207 17-230 limits assumed): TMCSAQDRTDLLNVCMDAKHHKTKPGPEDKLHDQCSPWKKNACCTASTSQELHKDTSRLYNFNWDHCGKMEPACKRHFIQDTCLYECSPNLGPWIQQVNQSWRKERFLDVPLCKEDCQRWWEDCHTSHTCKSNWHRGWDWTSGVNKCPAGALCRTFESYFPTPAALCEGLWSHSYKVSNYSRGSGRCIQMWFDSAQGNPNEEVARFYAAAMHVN

[10] = biological target: T1, Trifunctional purine biosynthetic protein adenosine-3 (Homo sapiens) (UniProt P22102); assay: Inhibition of GARFTase in human KB cells expressing FRalpha/PCFT/RFC assessed as cell growth inhibition after 96 hrs by CellTiter-Blue assay in presence of adenosine; format: cell-based
T1 sequence (whole entry): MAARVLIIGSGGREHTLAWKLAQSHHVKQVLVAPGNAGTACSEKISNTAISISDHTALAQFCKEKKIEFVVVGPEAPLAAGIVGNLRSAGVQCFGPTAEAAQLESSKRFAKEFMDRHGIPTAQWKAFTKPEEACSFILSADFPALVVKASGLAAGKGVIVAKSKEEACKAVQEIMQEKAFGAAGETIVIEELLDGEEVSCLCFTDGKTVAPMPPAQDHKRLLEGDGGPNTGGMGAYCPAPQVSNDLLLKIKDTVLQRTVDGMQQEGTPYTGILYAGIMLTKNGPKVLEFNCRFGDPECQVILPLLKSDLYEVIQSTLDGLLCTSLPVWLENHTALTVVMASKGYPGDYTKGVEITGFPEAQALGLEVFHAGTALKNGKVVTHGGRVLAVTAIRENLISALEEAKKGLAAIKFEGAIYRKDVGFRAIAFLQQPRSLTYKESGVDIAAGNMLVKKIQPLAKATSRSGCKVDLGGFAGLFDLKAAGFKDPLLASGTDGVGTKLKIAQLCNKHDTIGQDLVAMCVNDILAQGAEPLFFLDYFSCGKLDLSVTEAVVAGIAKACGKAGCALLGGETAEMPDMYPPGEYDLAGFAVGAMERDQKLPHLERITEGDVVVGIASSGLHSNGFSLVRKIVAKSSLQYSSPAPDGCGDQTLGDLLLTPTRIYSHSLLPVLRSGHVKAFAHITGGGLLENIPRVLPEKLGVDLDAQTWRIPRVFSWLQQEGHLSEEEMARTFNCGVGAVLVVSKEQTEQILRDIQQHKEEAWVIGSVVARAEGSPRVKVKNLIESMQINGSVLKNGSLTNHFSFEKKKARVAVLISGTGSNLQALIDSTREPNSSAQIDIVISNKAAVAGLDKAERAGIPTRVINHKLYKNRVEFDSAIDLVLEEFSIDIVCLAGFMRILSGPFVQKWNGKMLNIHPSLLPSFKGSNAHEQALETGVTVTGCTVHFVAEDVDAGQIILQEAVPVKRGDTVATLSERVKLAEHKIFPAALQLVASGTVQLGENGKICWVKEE

[11] = biological target: T1, Trifunctional purine biosynthetic protein adenosine-3 (Homo sapiens); assay: Inhibition of GARFTase in human KB cells expressing FRalpha/PCFT/RFC assessed as cell growth inhibition after 96 hrs by CellTiter-Blue assay in presence of AICA; format: cell-based
[12] = Binding affinity to human RFC expressed in Chinese hamster PC43-10 cells assessed as cell growth inhibition after 96 hrs by CellTiter-Blue assay
R2 [13] = assay: Cytotoxicity against PCFT-null Chinese hamster R2 cells assessed as cell growth inhibition after 96 hrs by CellTiter-Blue assay; format: cell-based, Cricetulus griseus; settings: R2, 96 h
R2 [14] = assay: Cytotoxicity against Chinese hamster R2 cells transfected with empty PCDNA3 assessed as cell growth inhibition after 96 hrs by CellTiter-Blue assay; format: cell-based, Cricetulus griseus
KB [15] = assay: Antiproliferative activity against human KB cells expressing FRalpha/PCFT/RFC assessed as cell growth inhibition after 96 hrs by CellTiter-Blue assay; format: functional, cell-based
[16] = biological target: T2, Trifunctional purine biosynthetic protein adenosine-3 (Homo sapiens, UniProt P22102); assay: Inhibition of GARFTase in human KB cells expressing FRalpha/PCFT/RFC assessed as incorporation of [14C(U)]-glycine into [14C]-formyl GAR preincubated for 1 hr followed by azaserine, L-glutamine, 14C(U)]-glycine addition measured after 16 hrs; format: cell-based
T2 sequence (P22102 whole entry): T1 sequence (whole entry)
Method in brief: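 In situ assay in KB cells. Cells were exposed to a range of drug concentrations with [14C]glycine for 16 h under proliferation-assay conditions, with azaserine present. Radiolabelled metabolites were extracted and separated on anion exchange columns, and [14C]formyl GAR quantified. Mean ±SE of three experiments.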

[17] = biological target: T2, Trifunctional purine biosynthetic protein adenosine-3; assay: Inhibition of human recombinant His-tagged GARFTase assessed as formation of 5,8-dideazafolate from 10-formyl-5,80-dideazafolic acid measured every 15 secs over 20 mins by spectrophotometric analysis
R2 [18] = assay: Cellular uptake in PCFT-null Chinese hamster R2 cells at 0.5 uM at 37 degC at pH 5.5 measured over 2 mins; format: ADME, cell-based, Cricetulus griseus; settings: r2, pH 5.5, 2 min
Method in brief: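 R2/PCFT4 or PCFT-null R2 CHO cells were grown in suspension from spinner flasks. Uptake of 0.5 μM [3H]drug measured over 2 min at 37 °C in MES-buffered saline pH 5.5, with or without 10 μM unlabeled competitor. Uptake was quenched with ice-cold DPBS and cells solubilised in NaOH. Results are pmol/mg protein, mean ±SEM of three experiments.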

[19] = biological target: T3, Proton-coupled folate transporter (Homo sapiens) (UniProt Q96NT5); assay: Binding affinity to human PCFT expressed in Chinese hamster R2/PCFT4 cells assessed as intracellular drug transport rate at 37 degC at pH 5.5 measured over 2 mins by Lineweaver-Burk plot analysis; format: cell-based
T3 sequence (whole entry): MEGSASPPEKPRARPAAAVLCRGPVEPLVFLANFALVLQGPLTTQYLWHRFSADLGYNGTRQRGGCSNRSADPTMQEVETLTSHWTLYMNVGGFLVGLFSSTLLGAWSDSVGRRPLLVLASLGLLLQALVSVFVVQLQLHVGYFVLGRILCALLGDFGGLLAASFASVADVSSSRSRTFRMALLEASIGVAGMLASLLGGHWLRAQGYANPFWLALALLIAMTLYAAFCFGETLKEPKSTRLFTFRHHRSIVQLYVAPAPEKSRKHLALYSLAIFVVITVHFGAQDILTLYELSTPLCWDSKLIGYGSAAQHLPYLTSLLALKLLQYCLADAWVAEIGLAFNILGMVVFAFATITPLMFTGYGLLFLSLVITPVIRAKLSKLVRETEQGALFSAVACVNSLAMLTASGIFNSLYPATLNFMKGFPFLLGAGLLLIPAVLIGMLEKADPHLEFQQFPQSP
Method in brief: (§4)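 R2/PCFT4 CHO cells were grown as monolayers, transferred to spinner flasks, and used as suspensions (5–10 × 10⁷ cells). Uptake was quenched with ice-cold DPBS and cells were NaOH-solubilized. Results are pmol/mg protein; Kt and Vmax come from Lineweaver–Burke plots.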

[20] = biological target: T3, Proton-coupled folate transporter (Homo sapiens); assay: Binding affinity to human PCFT expressed in Chinese hamster R2/PCFT4 cells assessed as intracellular drug transport rate at 37 degC at pH 6.8 measured over 2 mins by Lineweaver-Burk plot analysis; format: cell-based; method in brief: as §4

For `Nc1nc2[nH]c(CCCc3ccc(C(=O)N[C@@H](CCC(=O)O)C(=O)O)s3)cc2c(=O)[nH]1`, the Activity (SK-OV-3 [1]) was “Active”, the Activity (Mus musculus [2]) was 7.9% and the T/C (SK-OV-3 [3]) was 79%. For the same compound, the Activity (Mus musculus [4]) was “Non-toxic”, the IC50 (KB [5]) was 101 nM and the IC50 (IGROV-1) was 0.73 nM. The IC50 (SK-OV-3 [6]) was 2.2 nM, the IC50 (SK-OV-3 [7]) was 47 nM and the Activity [8] was 70%. For the same compound, the Activity [9] was 50%, the inhibition [10] was “inactive” and the inhibition [11] was “inactive”. For the same compound, the IC50 [12] was 101 nM.

`Nc1nc(N)c2c(CCCc3cc(C(=O)N[C@@H](CCC(=O)O)C(=O)O)cs3)coc2n1` showed an IC50 (R2 [13]) greater than 1000 nM, an IC50 (R2 [14]) greater than 1000 nM and an IC50 (KB [15]) of 70.3 nM. For the same compound, the IC50 (KB [5]) was greater than 1000 nM, the inhibition [10] was “inactive” and the inhibition [11] was “inactive”. For the same compound, the IC50 [16] was 101 nM and the Ki [17] was 6500 nM.

In the case of `Nc1nc2[nH]cc(CCc3ccc(C(=O)N[C@@H](CCC(=O)O)C(=O)O)cc3)c2c(=O)[nH]1` [PEMETREXED], the Drug uptake (R2 [18]) is reported as “Not Active”, the K [19] is reported as 0.044 µM and the K [20] is reported as 0.27 µM.
